Assay [1] concerns the target Carbonic anhydrase 9 (Homo sapiens, UniProt Q16790). The assay can be described thus: Inhibition of human CA9 assessed as inhibition constant. The gist of the method:
(§1)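 Esterase activity of the hCA isoform was followed spectrophotometrically by Verpoorte's method, as the rise in absorbance at 348 nm with p-nitrophenyl acetate as substrate. Increasing inhibitor concentrations were incubated with the substrate, from 1 mg mL−1 DMSO stocks, to derive KI. Results are means of triplicate assays ± SEM.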

For assay [2], the target named is Carbonic anhydrase 12 (Homo sapiens, UniProt O43570). Put plainly: Inhibition of human CA12 assessed as inhibition constant. The method in brief:
as §1

The subject of assay [3] is L929. Put plainly: Cytotoxicity against mouse L929 cells assessed as cell viability measured after 48 hrs by MTT assay. As to conditions: L929, 48 h.
The test system of assay [4] is A549. The assay can be described thus: Cytotoxicity against human A549 cells assessed as cell viability measured after 48 hrs by MTT assay. The settings on record: A549, 48 h.
Assay [5] relates to Hep 3B2. Put plainly: Cytotoxicity against human Hep3B cells assessed as cell viability measured after 48 hrs by MTT assay.

Carbonic anhydrase 12, sequence (O43570 whole entry): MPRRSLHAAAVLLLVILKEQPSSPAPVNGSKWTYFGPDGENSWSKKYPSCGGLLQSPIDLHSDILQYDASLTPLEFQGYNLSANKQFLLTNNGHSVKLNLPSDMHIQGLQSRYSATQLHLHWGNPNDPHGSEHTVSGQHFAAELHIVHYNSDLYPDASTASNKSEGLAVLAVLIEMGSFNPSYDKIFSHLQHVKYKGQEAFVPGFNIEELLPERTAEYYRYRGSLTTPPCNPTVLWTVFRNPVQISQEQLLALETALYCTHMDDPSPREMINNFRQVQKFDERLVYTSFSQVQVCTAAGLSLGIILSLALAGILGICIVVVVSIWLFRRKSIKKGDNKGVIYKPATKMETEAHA

The Ki is a dissociation constant, usually derived from enzyme kinetics or from competition with a known ligand. As for `CCCCCCCO/N=C(/C)c1nnn(-c2ccc(S(N)(=O)=O)cc2)c1C`, the figures for the Ki in assay [1] and in assay [2] were 0.196 µM and 0.117 µM, respectively.

Usually IC50 stands for the concentration needed to halve the response being measured. As to `O=c1[nH]cc(F)c(=O)[nH]1` [FLUOROURACIL], the IC50 came to 14 µM in assay [3], 100 µM in assay [4] and 60.6 µM in assay [5].

(Values after ChEMBL document CHEMBL6134774, “Novel benzenesulfonamides containing a dual triazole moiety with selective carbonic anhydrase inhibition and anticancer activity” (RSC Med Chem, 2025).)
